# Bioassay records (PubChem)
# CHRM4 agonist: CHRM4 agonism in calcium assay; activation, % at 3 µM; CHO-K1 hM4/Gqi5, Fluo-8 calcium fluorescence; vehicle 0%, full acetylcholine response 100%; actives 0.14% (n = 360,000); AID 624127; P08173;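 active = activation above the run mean over all test wells plus 3 SD, cut at about 32% in these data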;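 also: peak over basal fluorescence ratio per well then scaled between controls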
# Target sequence (P08173 whole entry, looked up): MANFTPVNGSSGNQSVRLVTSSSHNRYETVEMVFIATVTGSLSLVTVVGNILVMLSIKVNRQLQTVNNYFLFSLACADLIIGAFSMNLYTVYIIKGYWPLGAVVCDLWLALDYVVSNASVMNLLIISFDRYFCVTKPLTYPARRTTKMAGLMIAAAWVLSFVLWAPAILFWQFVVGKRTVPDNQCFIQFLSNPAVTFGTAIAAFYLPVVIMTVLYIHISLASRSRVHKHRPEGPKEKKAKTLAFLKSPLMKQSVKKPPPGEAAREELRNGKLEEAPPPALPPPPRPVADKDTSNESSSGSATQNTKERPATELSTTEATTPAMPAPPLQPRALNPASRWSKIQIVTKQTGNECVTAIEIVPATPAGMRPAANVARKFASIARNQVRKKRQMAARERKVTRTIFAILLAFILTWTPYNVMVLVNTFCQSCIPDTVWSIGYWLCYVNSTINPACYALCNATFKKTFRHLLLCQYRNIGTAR
# M5 antag: CHRM5 antagonism in calcium assay; P08912; CHO-hM5 cells, Fluo-8 calcium fluorescence, ACh EC80; inhibition, % at 3 µM; actives 0.59% (n = 360,000);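 active = inhibition above a per-plate cutoff, the mean of that plate's test compounds plus 3 SD, cut at about 27% in these data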
# M5 ag: agonists of human muscarinic M5 receptor (CHRM5) | P08912 | CHO-K1 hM5 cells, Fluo-8 calcium fluorescence; 0% DMSO wells, 100% maximal acetylcholine response | activation, % at 3 µM | actives 0.19% (n = 360,000);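 active = activation above the run's mean over test compounds plus 3 SD, cut at about 23% in these data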;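 also: signal is peak over basal fluorescence ratio across the kinetic read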
# M4 PAM: positive allosteric modulators of human muscarinic M4 receptor; CHO-K1 hM4/Gqi5, Fluo-8 calcium fluorescence, ACh EC20; 0% = ACh EC20, 100% = maximal ACh; activation, % at 3 µM; actives 0.4% (n = 360,000);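 active = activation above its plate's cutoff, the mean activation of sample wells plus 3 SD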
# M5 PAM: positive allosteric modulators of human muscarinic M5 receptor; P08912; CHO-K1 hM5, Fluo-8 calcium, ACh EC20 PAM; 0% = ACh EC20, 100% = ACh EC100; activation, % at 3 µM; actives 0.3% (n = 360,000); AID 624038;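 active = activation above the run cutoff, the mean activation of all test compounds plus 3 SD, cut at about 18% in these data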
#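 system = human M5 receptor in CHO-K1 cells | compound = one concentration, 3 µM final (nominal) | schedule = Post-acetylcholine fluorescence recording 140 s | signal = Fluo-8 calcium dye fluorescence, kinetic read | benchmarks = low control EC20 acetylcholine (0%), high control EC100 acetylcholine (100%) | repeats = singlicate, one well per test compound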
# CHRM4 antagonist: antagonists of human muscarinic M4 receptor (CHRM4); CHO-hM4 cells, ACh EC80, Fluo-8 calcium fluorescence; inhibition, % at 3 µM; actives 0.73% (n = 360,000);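 active = inhibition above its plate's cutoff, the mean inhibition of sample wells plus 3 SD, cut at about 27% in these data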
# A number is an active result; - = inactive. Hits are enriched below; roughly 1.9% of the tested compounds scored in any of these assays.
SMILES,CHRM4 agonist,M5 antag,M5 ag,M4 PAM,M5 PAM,CHRM4 antagonist
Cn1nc(C(F)(F)F)c(/C=N/OC(=O)c2ccccc2)c1SCc1ccccc1Cl,-,-,-,-,-,30
Cc1cc(N2CCCC2)c(F)cc1/C=C\[N+](=O)[O-],-,64,25,-,-,-
COc1cc(/C=C2\SC(=S)N(Nc3ncc(C(F)(F)F)cc3Cl)C2=O)ccc1O,-,-,-,-,-,39
CCCNS(=O)(=O)c1cc2c(cc1Br)CCN2C(=O)CC,-,-,-,-,22.6,-
COc1ccc(NC(=S)NCCc2ccc(S(N)(=O)=O)cc2)c(OC)c1,-,27.1,-,-,-,-
COc1cc([N+](=O)[O-])cc(/C=C2/SC(=S)N(Cc3ccccc3)C2=O)c1O,32,-,-,-,-,-
CCOC(=O)Cn1c(=N)n(CCOc2ccc3ccccc3c2)c2ccccc21,39,-,-,-,-,-
CSc1nc(C(C)C)ccc1CNC(=O)CC(C)c1ccccc1 (stereo unspecified),-,-,-,-,-,-
CC(OC(=O)c1ccc([N+](=O)[O-])o1)C(=O)Nc1nc(-c2ccc(F)c(F)c2)cs1 (stereo unspecified),-,-,-,-,-,-
COC(=O)c1ccc(N2CCOCC2)c(NC(=O)Nc2cccc(OC)c2)c1,-,-,-,-,-,-
CN(CC(=O)NCc1ccco1)CC(=O)Nc1c(Cl)cccc1Cl,-,-,-,-,18.2,-
CCC(=O)N1CCC1(C)C(=O)Nc1nccs1 (stereo unspecified),-,-,-,-,-,-
CCOC(OCC)c1nc(N)[nH]c(=O)c1CCCCc1ccccc1,-,-,-,-,-,-
COCCC(=O)N1CCCC(CNS(=O)(=O)c2ccc(OC)cc2)C1 (stereo unspecified),-,-,-,-,-,-
CCCCN(C=O)c1c(CC)nc2c(OCc3ccccc3C)cccn12,-,-,-,-,-,-
Cc1cc(C)n(-c2cccc(F)n2)n1,-,-,-,-,19,-
O=C(OCc1ccccc1F)c1cc(S(=O)(=O)N2CCCCC2)ccc1N1CCOCC1,-,-,-,-,-,-
COC(=O)C[C@@H]1OC[C@H](C)N1S(=O)(=O)c1ccc(C)cc1,-,-,-,-,-,-
O=C(COC(=O)Cc1ccc(F)cc1)Nc1ccc(Cl)cn1,-,-,-,-,-,-
Cn1c(=O)[nH]c(=O)c2c1nc(CN1CCN(c3ccccc3F)CC1)n2CCCc1ccccc1,-,-,-,22,-,-
O=S(=O)(Nc1cc(Sc2ncn[nH]2)c(O)c2ccccc12)c1ccccc1,-,28,-,-,-,-
COc1cc(NC(=O)c2ccc(N3CC4CC(C3)c3cccc(=O)n3C4)c(NC(=O)c3ccncc3)c2)cc(OC)c1OC (stereo unspecified),-,-,-,-,-,-
CC(C)(C)C(=O)CC1(O)C(=O)N(Cc2ccc(Cl)cc2)c2ccccc21 (stereo unspecified),-,-,-,38,-,-
O=C(NC1CCCC1)C1c2ccccc2OCC(=O)N1C1CC1 (stereo unspecified),-,-,-,-,-,-
Cc1ccc(CNC(=O)C2COc3ccccc3O2)cc1 (stereo unspecified),-,-,-,-,-,-
C[C@H]1CN([C@@H](C)CO)C(=O)Cc2cc(NC(=O)CCC(F)(F)F)ccc2O[C@H]1CN(C)S(=O)(=O)c1ccc(F)cc1,-,-,-,-,-,62.9
N#CCCN1CCCc2cc(N=Nc3ccc(C(F)(F)F)cc3)ccc21,-,-,-,-,20,-
COC(=O)c1[nH]c2c(c1C)C(=O)CC(c1cccs1)C2 (stereo unspecified),-,-,-,30,-,-
O=C(CN1CCN(Cc2ccc3c(c2)OCO3)CC1)Nc1ccc(N2CCOCC2)cc1,-,-,-,-,-,-
